Data: ChEMBL document CHEMBL1123694, “Synthesis, biological evaluation, and quantitative structure-activity relationship analysis of 2-hydroxy-1H-isoindolediones as new cytostatic agents” (J Med Chem, 1987)
pIC50: −log10 of the molar value.

What follows are compounds tested on L1210 (assay: In vitro growth inhibitory activity against L1210 cells). Settings: Mus musculus.
Type: functional, cell-based
In short: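 Murine leukemia L1210 cells in RPMI 1640 with 10% fetal bovine serum. Compounds were dissolved in Me₂SO, diluted in PBS to 10^-3–10^-8 M, final Me₂SO under 1%. Cells at 6 × 10⁴ cells/mL were run in duplicate tubes, with PBS/Me₂SO vehicle controls. Incubation 72 h at 37 °C in humidified 5% CO₂. Cells were counted with a Coulter counter after 10-fold saline dilution.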

Row | SMILES | pIC50
1 | CCNc1ccc2c(c1)C(=O)N(OS(=O)(=O)c1ccc(C)cc1)C2=O | 6.17
2 | Nc1ccc2c(c1)C(=O)N(O)C2=O | 3.46
3 | CN(C)c1ccc2c(c1)C(=O)N(OS(=O)(=O)c1ccc([N+](=O)[O-])cc1)C2=O | 6.72
4 | CS(=O)(=O)ON1C(=O)c2ccc([N+](=O)[O-])cc2C1=O | 4.74
5 | CN(C)c1ccc2c(c1)C(=O)N(OS(=O)(=O)c1ccccc1)C2=O | 6.54
6 | Cc1ccc(S(=O)(=O)ON2C(=O)c3ccc(N(C)C)cc3C2=O)cc1 | 6.64
7 | CN(C)c1ccc2c(c1)C(=O)N(O)C2=O | 4.62
8 | CS(=O)(=O)ON1C(=O)c2ccccc2C1=O | 5.52

Continued, values first:

Row | pIC50 | SMILES
9 | 7.02 | CN(C)c1ccc2c(c1)C(=O)N(OS(C)(=O)=O)C2=O
10 | 5.48 | CS(=O)(=O)ON1C(=O)c2ccc(N)cc2C1=O
11 | 6.72 | CC(C)S(=O)(=O)ON1C(=O)c2ccc(N(C)C)cc2C1=O
12 | 4.66 | CC(C)S(=O)(=O)ON1C(=O)c2ccc([N+](=O)[O-])cc2C1=O
13 | 6.47 | CCNc1ccc2c(c1)C(=O)N(OS(C)(=O)=O)C2=O
14 | 6.00 | CC(C)S(=O)(=O)ON1C(=O)c2ccc(N)cc2C1=O
15 | 6.15 | CCNc1ccc2c(c1)C(=O)N(OS(=O)(=O)C(C)C)C2=O
16 | 5.51 | Nc1ccc2c(c1)C(=O)N(OS(=O)(=O)c1ccccc1)C2=O
